The record followed here is PMC6021137 (Clinical cancer research : an official journal of the …, 2013).

One experiment deals with CWR22Pc xenograft tumors. The experiment can be described thus: CWR22Pc xenograft tumor growth. It counts as in vivo.
Experiment [1] concerns clinical prostate cancers ex vivo in organ explant cultures. The experiment can be described thus: Ex vivo organ explant cultures of clinical PCs. It counts as cell-based, human.
Experiment [2] relates to CWR22Rv1 tumor xenografts (orthotopic). The experiment can be described thus: Orthotopic CWR22Rv1 xenograft tumor growth. It counts as in vivo, SCID mice. To be noted: oral gavage. The method in brief: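 Luciferase-tagged CWR22Rv1 cells were implanted orthotopically into the prostates of male CB-17 SCID mice. Mice received test compound at 10 or 30 mg/kg, or vehicle (0.1% Tween 80/0.5% methylcellulose), daily by oral gavage. […]. Growth suppression was assessed at end of treatment versus vehicle.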

Experiment [3] deals with CWR22Pc cells. As to the kind of experiment: Cell cycle analysis. It counts as cell-based, human. As to conditions: CWR22Pc, 24, 48 and 72 h.
Experiment [4] has as its system CWR22Rv1 cells. As to the kind of experiment: Caspase-3 activation assay. It counts as cell-based, human. To be noted: 800 nM, 72 h.
For experiment [5], the target named is T1, Stat5a (Homo sapiens, UniProt O60674). As to the kind of experiment: Stat5a phosphorylation, immunoprecipitation/immunoblotting, CWR22Pc cells. It counts as cell-based. As to conditions: read-out: IC50, inhibition of constitutive activation of Stat5a; exponentially growing CWR22Pc cells. (Immunoblotting shows a protein as a band on a membrane.)
Another experiment concerns PC-3. The experiment can be described thus: Cell viability assay. As to conditions: Homo sapiens, PC-3, 72 h. It counts as cell-based.
Experiment [6] concerns the target T1, Stat5a. As to the kind of experiment: Stat5a phosphorylation, immunoprecipitation/immunoblotting, CWR22Rv1 cells. It counts as cell-based. As to conditions: read-out: IC50, inhibition of constitutive activation of Stat5a; exponentially growing CWR22Rv1 cells.
In experiment [7] the test system is CWR22Pc cells. The experiment can be described thus: Cell viability assay. To be noted: Homo sapiens, 72 h, read-out: GI50 (number of viable cells decreased by 50%). It counts as cell-based.
The next experiment concerns Stat5a/b dimerization. The experiment can be described thus: Stat5a/b dimerization by co-immunoprecipitation in PC-3 cells. As to conditions: 2 h pre-treatment, 10 nM hPrl. It counts as cell-based, human.
The test system of experiment [8] is CWR22Pc cells. As to the kind of experiment: Caspase-3 activation assay. It counts as cell-based, human. To be noted: 800 nM, 48 h.
Experiment [9] has as its system Stat5a/b nuclear translocation. As to the kind of experiment: Nuclear translocation of Stat5a/b, immunofluorescence in PC-3 cells. As to conditions: 200 nM AZD1480 for 2 h, 10 nM hPrl 20 min. It counts as cell-based, human.
The target in experiment [10] is T2, Stat5b (Homo sapiens, UniProt O60674). As to the kind of experiment: Stat5b phosphorylation, immunoprecipitation/immunoblotting, CWR22Rv1 cells. It counts as cell-based.
In experiment [11] the test system is CWR22Rv1 cells. The experiment can be described thus: Cell viability assay. It counts as cell-based. As to conditions: Homo sapiens, CWR22Rv1, 72 h, read-out: GI50 (number of viable cells decreased by 50%).
Experiment [12] deals with T2, Stat5b. The experiment can be described thus: Stat5b phosphorylation, immunoprecipitation/immunoblotting, CWR22Pc cells. It counts as cell-based.
For a further experiment, the system named is DU145. The experiment can be described thus: Cell viability assay. It counts as cell-based. To be noted: Homo sapiens, DU-145, 72 h.
The subject of experiment [13] is normal prostate epithelial cells (RC165N). The experiment can be described thus: Cell viability assay. It counts as cell-based. To be noted: Homo sapiens, 72 h.
Experiment [14] concerns CWR22Rv1 tumor xenografts (s.c.). As to the kind of experiment: Subcutaneous CWR22Rv1 xenograft tumor growth. As to conditions: for suppression of s.c. tumor growth at end of treatment: oral gavage. It counts as in vivo, SCID mice.
Setting [15] is: tumors harvested at end of treatment.

Usually IC50 stands for the concentration at which inhibition is half-maximal. As usually defined, the GI50 is the concentration giving 50% growth inhibition.

Where “and” joins values, the source holds several entries; their conditions need not be identical. Equal entries are not always repeated.

T2 sequence (O60674 whole entry): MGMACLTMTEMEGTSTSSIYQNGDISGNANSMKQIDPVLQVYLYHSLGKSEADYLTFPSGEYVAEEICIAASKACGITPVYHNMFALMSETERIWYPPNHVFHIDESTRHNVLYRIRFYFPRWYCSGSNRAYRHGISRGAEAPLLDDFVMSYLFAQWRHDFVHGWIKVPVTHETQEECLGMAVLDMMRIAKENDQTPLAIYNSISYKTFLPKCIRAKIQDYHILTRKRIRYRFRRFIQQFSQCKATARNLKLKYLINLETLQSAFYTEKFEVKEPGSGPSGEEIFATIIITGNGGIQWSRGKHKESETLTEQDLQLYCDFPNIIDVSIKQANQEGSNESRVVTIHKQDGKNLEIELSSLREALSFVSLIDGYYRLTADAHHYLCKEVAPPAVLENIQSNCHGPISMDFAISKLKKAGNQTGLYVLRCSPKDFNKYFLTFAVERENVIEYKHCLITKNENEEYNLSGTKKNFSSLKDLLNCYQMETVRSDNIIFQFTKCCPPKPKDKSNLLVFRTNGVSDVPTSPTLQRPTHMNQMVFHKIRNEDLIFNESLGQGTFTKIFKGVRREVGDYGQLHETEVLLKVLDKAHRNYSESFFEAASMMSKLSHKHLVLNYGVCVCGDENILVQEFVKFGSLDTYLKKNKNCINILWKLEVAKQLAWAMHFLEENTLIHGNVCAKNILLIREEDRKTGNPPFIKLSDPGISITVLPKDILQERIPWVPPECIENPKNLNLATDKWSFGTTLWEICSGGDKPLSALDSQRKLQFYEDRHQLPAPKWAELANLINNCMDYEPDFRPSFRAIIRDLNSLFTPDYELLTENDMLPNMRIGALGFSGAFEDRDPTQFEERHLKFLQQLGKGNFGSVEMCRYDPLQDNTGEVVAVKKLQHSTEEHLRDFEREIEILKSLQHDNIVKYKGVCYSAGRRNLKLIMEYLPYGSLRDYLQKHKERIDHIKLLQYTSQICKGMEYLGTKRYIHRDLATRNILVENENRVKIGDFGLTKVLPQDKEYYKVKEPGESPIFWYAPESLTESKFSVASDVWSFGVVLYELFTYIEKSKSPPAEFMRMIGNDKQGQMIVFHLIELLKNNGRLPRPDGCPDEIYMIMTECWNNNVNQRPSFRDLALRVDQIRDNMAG
T1 sequence (O60674 whole entry): as above

Turning to `CC(O)(CS(=O)(=O)c1ccc(F)cc1)C(=O)Nc1ccc(C#N)c(C(F)(F)F)c1` (stereo not drawn) [bicalutamide, reference compound], in the experiment with CWR22Pc xenograft tumors (50 mg/kg daily oral, 21 days from day 12), the “suppression of primary CWR22Pc tumor growth (TW 1)” value turned out to be 30%. The “nuclear Stat5a/b levels in CWR22Pc tumors (IHC)” value (“nuclear Stat5a/b levels … (IHC)” below) in the experiment on CWR22Pc xenograft tumors (setting [15]) was “no effect”.

Consider `Cc1cc(Nc2nc(N[C@@H](C)c3ncc(F)cn3)ncc2Cl)n[nH]1` [AZD1480, 5-Chloro-N(2)-[(1S)-1-(5-fluoropyrimidin-2-yl)ethyl]-N(4)-(5-methyl-1H-pyrazol-3-yl)pyrimidine-2,4-diamine], for which the “nuclear Stat5a/b levels in explants” value in experiment [1] (9 responsive PCs, both AZD1480 treatment groups) is recorded as “significantly decreased”. For the same molecule, the “clinical PCs not responding (non-responders)” value in experiment [1] (7 days culture) is 3 of the 12 and 3. Besides, in [1] (7 days culture), the “clinical PCs responding by loss of viable epithelium (responders)” value is recorded as “Nine of 12”. The “concentration from which extensive loss of viable epithelium starts” value in experiment [1] (responders, 7 days culture) came to 25 µM. The “inhibition of primary CWR22Pc tumor growth (TW 1)” value in the experiment with CWR22Pc xenograft tumors (30 mg/kg daily oral, 21 days from day 12) turned out to be 73%. The “emergence of CR CWR22Pc tumors (TW 2)” value in the experiment with CWR22Pc xenograft tumors (30 mg/kg daily oral, from day 13 after androgen deprivation) is listed as “significantly blocked”. Moreover, the “growth of established CR CWR22Pc tumors (TW 3)” value in the experiment with CWR22Pc xenograft tumors (30 mg/kg daily oral, from day 23 after androgen deprivation) is “significantly blocked”. The “overall survival of tumor-bearing mice” value in the experiment on CWR22Pc xenograft tumors (TWs 2 and 3, vs docetaxel-treated mice) is recorded as “better overall survival”. The “levels of full-length AR, AR splice variants and tissue PSA in tumor lysates” value in the experiment on CWR22Pc xenograft tumors (immunoblotting, TWs 1, 2 and 3) was “did not affect”. In addition, the “nuclear Stat5a/b levels … (IHC)” value in the experiment with CWR22Pc xenograft tumors (setting [15]) is listed as “decreased nuclear Stat5a/b levels in all TWs significantly”. The “fraction of viable tumor cells in CWR22Pc tumors” value in the experiment on CWR22Pc xenograft tumors (tumors harvested at end of treatment, all TWs) is “reduced the fraction of viable tumor cells in all TWs”. For the same molecule, the “suppression of orthotopic tumor growth” value in experiment [2] (10 mg/kg daily) was 6%; in [2] (30 mg/kg daily), 54%. The “cell cycle distribution: G1, G2-M and dead cells (sub G1)” value with CWR22Pc cells [3] was “fraction of dead cells (sub G1) was increased at all time points”. The “increase in caspase-3 activation” value is on record as 200% in the experiment on CWR22Rv1 cells [4] and 150% with CWR22Pc cells [8]. Further, the IC50 on Stat5a [5] came to 7 nM; on Stat5a [6] it was 16 nM; on Stat5b [10] (read-out: IC50 for Prl-induced Stat5b phosphorylation, serum-starved CWR22Rv1 cells, 10 nM hPrl), 48 nM; at Stat5b [10] (read-out: IC50 for Stat5b phosphorylation (constitutive), exponentially growing CWR22Rv1 cells) it was 65 nM; on Stat5b [12] (read-out: IC50 for Prl-induced Stat5b phosphorylation, serum-starved CWR22Pc cells, 10 nM hPrl), 70 nM; at Stat5b [12] (read-out: IC50 for Stat5b phosphorylation (constitutive), exponentially growing CWR22Pc cells) it was 65 nM. For the same molecule, the GI50 is 1760 nM in the experiment with PC-3; 482 nM with CWR22Pc cells [7]; 438 nM with CWR22Rv1 cells [11]; 3520 nM with DU145; 2080 nM in [13]. Further, in the experiment on Stat5a/b dimerization, the “hPrl-induced Stat5a/b dimerization” value was “potently inhibited”. In addition, the “ligand-induced nuclear translocation of Stat5a/b” value in experiment [9] is “no ligand-induced nuclear immunostaining of Stat5a/b”. Further, the “suppression of s.c. tumor growth at end of treatment” value in experiment [14] (10 mg/kg daily) is recorded as 52%; in [14] (30 mg/kg daily) it was 72%. The “Stat5a/b phosphorylation in s.c. xenograft tumor lysates” value in experiment [14] (2 h following 30 mg/kg) is “significant inhibition of Stat5a/b phosphorylation”. Besides, in experiment [14] (tumors harvested after 11 days of drug treatment), the “decrease in nuclear Stat5a/b in tumor tissues relative to control (IHC)” value amounted to 70%.

Take `CC(=O)O[C@@]12CO[C@@H]1C[C@H](O)[C@@]1(C)C(=O)[C@H](O)C3=C(C)[C@@H](OC(=O)[C@H](O)[C@@H](NC(=O)OC(C)(C)C)c4ccccc4)C[C@@](O)([C@@H](OC(=O)c4ccccc4)[C@H]21)C3(C)C` [docetaxel, reference compound]: the “nuclear Stat5a/b levels … (IHC)” value in the experiment on CWR22Pc xenograft tumors (setting [15]) is reported as “no effect”.
